High-throughput results as filed in PubChem.
TRPC4 agonist: activators of mouse TRPC4 channel, primary screen, Fluo4 calcium, HEK293 TRPC4beta/mu-opioid cells; 310,000 compounds, 0.49% hits; Short transient receptor potential channel 4 (Mus musculus), Q9QUQ5; Fluo4 calcium fluorescence; active compounds read high; B-score at 10 µM; AID 2237, 2010;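 active = B-score above 5 SD of library B-scores, and initial fluorescence ratio not above library mean plus 5 SD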;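 note: positive B-score marks a calcium rise read as TRPC4 activation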
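System: HEK293 cells stably co-expressing mouse TRPC4beta and mu-opioid receptor; Schedule: Fluo4 dye loading 45 min at room temperature, 110 s recording; Detection: Fluo4 fluorescence, kinetic; Evaluation: B-scored integrated calcium fluorescence ratio; Controls: buffer (low) and maximal DAMGO (high).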
TRPC4 block: inhibitors of mouse TRPC4 channel, primary screen, Fluo4 calcium, HEK293 TRPC4beta/mu-opioid cells; B-score at 10 µM; 300,000 compounds, 0.39% hits; DAMGO-evoked Fluo4 calcium flux; active compounds read low;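 active = B-score over 3 SD under the library average, no early fluorescence shift, positive overall ratio signal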
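Assay system: TRPC4beta/mu-opioid receptor HEK293 cell line; compound dosing: single concentration per test compound; detection: Fluo4 Ca2+ flux fluorescence; evaluation: per-well B score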
TRPC4 potent: positive allosteric modulators of TRPC4, primary screen, cell-based, mouse TRPC4beta, HEK293 mu-opioid, Fluo-4 calcium; DAMGO EC20, Fluo-4 Ca2+ flux; active compounds read high; B-score at 10 µM; 310,000 compounds, 0.42% hits; Short transient receptor potential channel 4 (Mus musculus), Q9QUQ5;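 active = B-score of calcium response area above 5 SD of library B-scores, with initial fluorescence ratio within 5 SD of library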;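 note: B-score of integrated fluorescence ratio over time as area under calcium response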
TRPC6 act: mouse TRPC6 channel activators, primary screen, cell-based, HEK293, membrane potential dye. B-score at 10 µM. 310,000 compounds, 0.13% hits. HEK293-TRPC6 membrane potential dye fluorescence; active compounds read high. Short transient receptor potential channel 6 (Mus musculus), Q61143;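 active = B-score of the integrated fluorescence ratio above library mean plus 3 SD, and starting fluorescence ratio within library mean plus 5 SD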;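 note: higher score means more depolarization so channel activation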
TRPC6 inhibitor: mouse TRPC6 channel inhibitors, primary screen, cell-based, HEK293, membrane potential dye. ACh-evoked depolarization; active compounds read low. 310,000 compounds, 1.1% hits. Short transient receptor potential channel 6 (Mus musculus), Q61143. B-score at 10 µM;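 active = B-score under library mean minus 3 SD, initial fluorescence not abnormally high, positive integrated signal ratio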;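 note: B-score derived from integrated fluorescence ratio over the kinetic read; more negative B-score means stronger inhibition of depolarization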
An asterisk follows results filed as active; i = inactive. Compounds with a hit are over-represented: about 2.3% of the library has one in this group of screens.

SMILES | TRPC4 agonist | TRPC4 block | TRPC4 potent | TRPC6 act | TRPC6 inhibitor
COc1cc([N+](=O)[O-])cc(/C=C2/SC(=S)N(Cc3ccccc3)C2=O)c1O | i | i | i | i | -6.3*
Cc1ccc(CSc2nnc(-c3cccc(S(=O)(=O)N4CCOCC4)c3)n2C2CCCC2)cc1 | i | i | 18* | i | i
COc1ccc(OC)c(CCNC(=O)CCc2nnc3ccc(N4CCOCC4)nn23)c1 | i | i | i | i | i
COc1ccc(N(C(=O)c2csnn2)C(C(=O)NC2CCCC2)c2ccccc2)cc1 (stereo not drawn) | i | i | i | i | i
COc1ccc(-n2ncc3c2CC(C)(C)CC3NC(=O)c2c(C)cc(=O)oc2C)cc1 (stereo not drawn) | i | i | i | i | i
O=C(O)c1ccc(CN2C(=O)CSC2=S)cc1 | i | i | i | i | i
O=[N+]([O-])c1ccc2[nH]nc(-c3ccccc3)c2c1 | i | -6* | i | i | i
CCOC(=O)C1CCN(C(c2cc3c(C)ccc(C)c3[nH]c2=O)c2nnnn2C2CCCCC2)CC1 (stereo not drawn) | i | i | i | i | i
CCN(CC(=O)NCc1ccc(Cl)cc1)C(=O)c1ccc(S(=O)(=O)NCc2ccco2)cc1 | i | i | i | i | i
Cc1c(C(=O)NCCc2ccccc2)oc2ccccc12 | i | i | 22* | i | i
CN(C)C(CNC(=O)CCc1c[nH]c2ccccc12)c1ccccc1 (stereo not drawn) | 138* | i | i | i | i
COc1cccc(OCCOCCNCCO)c1 | 89* | i | i | i | i
Cc1cccc(-n2ncc3c(N4CCC5(CC4)OCCO5)ncnc32)c1 | i | i | i | i | i
COc1ccc(OC)c(NC(=O)COC(=O)Cc2ccc(Br)cc2)c1 | i | i | i | i | i
COc1ccc(-n2cnnc2SCC(=O)Nc2ccccc2F)cc1 | i | i | i | i | i
CCN(CC)CCOC(=O)C1(c2ccccc2)CCOCC1 | 60* | i | i | i | i
Nc1nc(N2CCN(C(=O)c3ccco3)CC2)nc2ccc(Br)cc12 | i | i | i | i | i
COc1cc(/C=C2\SC(=O)N(c3ccccc3Cl)C2=O)cc([N+](=O)[O-])c1O | i | -9* | i | i | i
Cc1oc(-c2ccc(Cl)cc2)nc1CS(=O)CC(=O)NCCCN1CC(C)CC(C)C1 (stereo not drawn) | 54* | i | i | i | i
CCC1CCC(C(=O)NC(CCSC)C(=O)NCCc2ccc(S(N)(=O)=O)cc2)CC1 (stereo not drawn) | i | i | i | i | i
O=[N+]([O-])c1cc(C(F)(F)F)ccc1NC1CCN(Cc2ccccc2)C1 (stereo not drawn) | i | i | 50* | i | i
COc1cccc(CN2CC(C(=O)N3CCN(c4ccc(Cl)cc4)CC3)CCC2=O)c1 (stereo not drawn) | i | i | i | i | i
CC(C)Oc1ccc(CCC(=O)NNC(=O)CCC(=O)O)cc1 | i | i | i | i | i
CC1CN(C(=O)c2ccc(NS(=O)(=O)c3ccc(C(C)(C)C)cc3)cc2)CC(C)O1 (stereo not drawn) | 89* | i | i | i | i
CC(=O)n1c2c(c3ccccc31)OC(N)=C(C#N)C2c1ccc(C(C)C)cc1 (stereo not drawn) | i | i | 12* | i | i
SMILES | TRPC4 agonist | TRPC4 block | TRPC4 potent | TRPC6 act | TRPC6 inhibitor
COc1ccc(C(=O)NCC(c2ccco2)N2CCc3ccccc32)c(OC)c1 (stereo not drawn) | i | i | 10* | i | i
O=C(NCc1ccco1)c1cc2cc3ccc(Cl)cc3nc2o1 | i | i | i | i | i
C=CCc1cc(Cl)ccc1OCCCn1ccnc1 | i | i | 19* | i | i
O=C(COc1ccc(Br)cc1Cl)c1ccc[nH]1 | i | -6* | i | i | i
Cc1c(NC(=O)Nc2ccc(C(C)(C)C)cc2)c(=O)n(-c2ccccc2)n1C | i | i | i | i | i
COc1ccc(N(CC(=O)NCCSCc2ccccc2Cl)S(C)(=O)=O)cc1Cl | i | i | i | i | i
COC(=O)CSc1nc2ccccn2c(=O)c1C=O | i | -6* | i | i | i
C/[N+]([O-])=C\c1cccc(OCCN2CCN(c3ncc(C(F)(F)F)cc3Cl)CC2)c1 | i | i | 12* | i | i
O=C(Nc1ccccc1N1CCN(C(=O)c2ccccc2)CC1)c1ccc(Br)o1 | i | -7* | i | i | i
CN1CCN(C2Cc3ccccc3Sc3cc(C(F)(F)F)ccc32)CC1 (stereo not drawn) | i | i | i | i | i
Cc1onc(-c2ccccc2)c1C(=O)NNC(=S)NC(=O)/C=C/c1cccs1 | 52* | i | i | i | i
Cc1cc2nc(N3CCN(C(=O)c4cccs4)CC3)sc2cc1C | i | i | i | i | i
COc1cc2cccc(OC)c(=O)c2c(O)c1OC | i | i | i | i | i
Cc1cc(C)cc(NC(=S)N2CCN(c3ncc(C(F)(F)F)cc3Cl)CC2)c1 | 141* | i | i | i | i
N#CC(C#N)=Cc1cccn1-c1ccc(C(=O)O)cc1 | i | i | i | i | i
CC(CCc1ccccc1)NC(=O)COC(=O)c1ccc(NC(N)=O)cc1 (stereo not drawn) | i | i | i | i | i
Cc1cc(Br)cc(C)c1OCCCCN(C)C | i | i | 35* | i | i
COc1ccccc1C(=O)NNC1=C(C(=O)C(F)(F)F)CCC1 | 93* | i | i | i | i
CCOC(=O)C1(CCOc2ccccc2)CCN(CCCn2cccn2)CC1 | i | i | i | i | i
CCN1CCN(C(=O)c2ccc3c(c2)c(C)c(C)n3Cc2ccccc2)CC1 | i | i | i | i | i
COC(=O)[C@@]12CCCN1[C@H](c1ccc(-c3ccccc3)cc1)[C@H]1C(=O)N(C)C(=O)[C@H]12 | i | i | i | i | i
CCCOc1ccc(CSC2=NCCN2)cc1[N+](=O)[O-] | i | i | 12* | i | i
COC(=O)c1cc(CSC(=N)N)ccc1OCCC(C)C | i | i | i | i | i
CCCCc1nnc(NC(=O)C2CCN(c3ncnc4sc(C)c(C)c34)CC2)s1 | i | i | 93* | i | i
CCN(CC)CCNC(=O)c1cc2c(-c3cccc(OC)c3)nn(C)c2s1 | i | i | 17* | i | i
